Results pooled from the literature.
Each line is one published result; the experiments were not run side by side.
Target: Serine/threonine-protein kinase Sgk1 (SGK1, Homo sapiens, UniProt O00141)
Residues used in one study (O00141 1-431): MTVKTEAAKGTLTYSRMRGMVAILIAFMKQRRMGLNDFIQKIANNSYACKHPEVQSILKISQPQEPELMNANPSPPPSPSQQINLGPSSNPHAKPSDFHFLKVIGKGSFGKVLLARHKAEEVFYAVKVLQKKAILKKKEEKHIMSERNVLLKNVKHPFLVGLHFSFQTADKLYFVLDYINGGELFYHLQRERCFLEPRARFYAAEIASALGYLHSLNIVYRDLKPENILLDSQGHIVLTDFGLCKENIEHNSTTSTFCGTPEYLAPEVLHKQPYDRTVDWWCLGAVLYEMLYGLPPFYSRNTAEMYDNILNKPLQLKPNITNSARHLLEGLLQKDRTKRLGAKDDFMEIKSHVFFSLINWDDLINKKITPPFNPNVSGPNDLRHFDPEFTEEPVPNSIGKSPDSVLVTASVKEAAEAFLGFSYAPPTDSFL

| SMILES | effect on | action | method | concentration | endpoint | result |
| --- | --- | --- | --- | --- | --- | --- |
| Cn1cc(-c2cc(F)cc(N3CCn4c(cc5c4CCCC5)C3=O)c2CO)cc(Nc2ccc(N3CCN(C4COC4)CC3)cn2)c1=O | enzyme activity | inhibitor | – | 0.1 µM | inhibition | 13% |
| COc1ncccc1-c1cnn2ccc(N3CCN(C(=O)OC(C)C)CC3)nc12 | binding | – | competition with immobilised ligand | 1 µM | remaining binding | 100% |
| Cn1cncc1[C@@](O)(COc1ccc(C#N)cc1-c1ccc(OC(F)(F)F)cc1)c1ccc(C#N)cc1 | cell-free assay | – | competition with immobilised ligand | 1 µM | remaining binding | 100% |
| Nc1ncc(-c2nc(N3CCOCC3)nc(N3CCOCC3)n2)c(C(F)F)n1 | binding | – | competition with immobilised ligand | 10 µM | remaining binding | 77% |
| Cn1cc(-c2cccc(N3CCc4c(sc5c4CC(C)(C)C5)C3=O)c2CO)cc(Nc2ccncn2)c1=O | enzyme activity | inhibitor | – | 1 µM | inhibition | -11% |
| O=c1[nH]c2ccccc2n1C1CCN(Cc2ccc(-c3[nH]c4cc5ncnc5cc4nc3-c3ccccc3)cc2)CC1 | cell-free assay | – | – | 0.5 µM | remaining signal | 102% |
| C#Cc1n[nH]c2c(-c3cn(C(C)c4ccccn4)c(=O)[nH]c3=O)cc(F)cc12 (stereo not drawn) | enzyme activity | inhibitor | – | 1 µM | inhibition | 0% |
| N#CC1(c2ccccn2)CCN(Cc2cc(C(=O)O)c(=O)n3ccccc23)CC1 | cell-free assay | – | competition with immobilised ligand | 1 µM | remaining binding | 87% |
| CC(C)(C)c1cc(C=C(C#N)C#N)cc(Br)c1O | enzyme activity | inhibitor | – | 0.5 µM | remaining activity | 95.3% |
